CHRM4 PAM = positive allosteric modulators of human muscarinic M4 receptor | CHO-K1 hM4/Gqi5, Fluo-8 calcium fluorescence, ACh EC20; 0% = ACh EC20, 100% = maximal ACh | activation, % at 3 µM | actives 0.4% (n = 360,000) | P08173;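 active = activation above its plate's cutoff, the mean activation of sample wells plus 3 SD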
M5 PAM = potentiates acetylcholine response at human M5 receptor. P08912. CHO-K1 hM5, Fluo-8 calcium, ACh EC20 PAM; 0% = ACh EC20, 100% = ACh EC100. activation, % at 3 µM. actives 0.3% (n = 360,000);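 active = activation above the run cutoff, the mean activation of all test compounds plus 3 SD, cut at about 18% in these data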
Target sequence (P08912 whole entry, looked up): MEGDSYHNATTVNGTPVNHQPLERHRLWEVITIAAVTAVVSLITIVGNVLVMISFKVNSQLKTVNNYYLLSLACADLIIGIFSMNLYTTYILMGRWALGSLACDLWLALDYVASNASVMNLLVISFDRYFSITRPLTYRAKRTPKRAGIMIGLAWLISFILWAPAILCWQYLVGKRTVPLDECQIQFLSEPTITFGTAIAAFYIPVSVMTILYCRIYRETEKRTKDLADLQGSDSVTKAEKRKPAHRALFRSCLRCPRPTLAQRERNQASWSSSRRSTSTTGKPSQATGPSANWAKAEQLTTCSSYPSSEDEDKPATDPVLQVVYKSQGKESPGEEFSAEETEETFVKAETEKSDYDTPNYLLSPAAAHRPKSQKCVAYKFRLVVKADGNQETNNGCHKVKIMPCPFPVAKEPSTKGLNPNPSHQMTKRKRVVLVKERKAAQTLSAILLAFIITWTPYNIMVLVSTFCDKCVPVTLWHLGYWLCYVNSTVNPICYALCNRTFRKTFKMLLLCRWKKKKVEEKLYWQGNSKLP
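System: CHO-K1 cell line with stable human muscarinic M5 receptor expression | Also added: EC20 acetylcholine as agonist stimulus | Compound: One concentration, 3 µM final (nominal) | Timing: Fluo-8 loading 80 min at 37 °C plus 30 min room temperature | Measured by: Fluo-8 calcium dye fluorescence, kinetic read | Read-out basis: % activation, ACh-normalized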
M5 ag = CHRM5 agonism in calcium assay; P08912; CHO-K1 hM5 cells, Fluo-8 calcium fluorescence; 0% DMSO wells, 100% maximal acetylcholine response; activation, % at 3 µM; actives 0.19% (n = 360,000);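 active = activation above the run's mean over test compounds plus 3 SD, cut at about 23% in these data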;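 also: signal is peak over basal fluorescence ratio across the kinetic read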
M4 ag = agonists of human muscarinic M4 receptor (CHRM4); actives 0.14% (n = 360,000); AID 624127; P08173; activation, % at 3 µM; CHO-K1 hM4/Gqi5, Fluo-8 calcium fluorescence; vehicle 0%, full acetylcholine response 100%;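 active = activation above the run mean over all test wells plus 3 SD, cut at about 32% in these data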;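 also: peak over basal fluorescence ratio per well then scaled between controls; 0% = DMSO wells and 100% = acetylcholine at EC100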
CHRM4 antagonist = CHRM4 antagonism in calcium assay; P08173; CHO-hM4 cells, ACh EC80, Fluo-8 calcium fluorescence; inhibition, % at 3 µM; actives 0.73% (n = 360,000);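 active = inhibition above its plate's cutoff, the mean inhibition of sample wells plus 3 SD, cut at about 27% in these data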;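 also: 0% = acetylcholine EC80 with DMSO and 100% = DMSO without agonist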
CHRM5 antagonist = CHRM5 antagonism in calcium assay | inhibition, % at 3 µM | CHO-hM5 cells, Fluo-8 calcium fluorescence, ACh EC80 | actives 0.59% (n = 360,000);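 active = inhibition above a per-plate cutoff, the mean of that plate's test compounds plus 3 SD, cut at about 27% in these data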;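 also: 0% = acetylcholine EC80 with DMSO and 100% = DMSO without agonist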
The depositor's hits bear a star. Hits are enriched below; roughly 1.8% of the tested compounds scored in any of these assays.

`COc1ccc(NC(=O)C2CCCNC2)cc1OCC(C)C` (centres undefined) gave CHRM4 PAM -0.6, M5 PAM -1.6, M5 ag -6.3, M4 ag 0.5, CHRM4 antagonist 7.4 and CHRM5 antagonist 4.2.
Screening O=C(COC(=O)C1CC2C=CC1C2)Nc1cccc(S(=O)(=O)N2CCCCC2)c1 (centres undefined) returned CHRM4 PAM -14.9, M5 PAM -15.8, M5 ag 5.2, M4 ag 16.8, CHRM4 antagonist 3.0 and CHRM5 antagonist 13.4.
COc1ccc(C2=Nn3c(nnc3-c3ccccc3F)SC2)cc1OC1CCOC1 (centres undefined) was read as CHRM4 PAM 2.2, M5 PAM -16.4, M5 ag -0.2, M4 ag 8.3, CHRM4 antagonist -11.4 and CHRM5 antagonist 3.2.
Cc1onc(-c2ccccc2)c1C(=O)NNC(=S)NC(=O)c1ccc(Cl)cc1Cl was read as CHRM4 PAM -13.0, M5 PAM -8.5, M5 ag 30.3*, M4 ag 113.2*, CHRM4 antagonist 2.5 and CHRM5 antagonist -1.5.
`O=C1C(F)=CC(COC(c2ccccc2)(c2ccccc2)c2ccccc2)OC1n1cc(F)c(=O)[nH]c1=O` (centres undefined) gave CHRM4 PAM -5.5, M5 PAM -6.3, M5 ag 1.3, M4 ag 5.1, CHRM4 antagonist 34.2* and CHRM5 antagonist 7.6.
For COc1cccc2c1OCC/C2=N\NC(=O)COc1ccccc1C the results were CHRM4 PAM 23.3*, M5 PAM -3.9, M5 ag 0.8, M4 ag 3.9, CHRM4 antagonist -2.1 and CHRM5 antagonist 3.5.
Cc1ccc(N(Cc2cc3cccc(C)c3[nH]c2=O)S(=O)(=O)c2ccccc2)c(C)c1 was read as CHRM4 PAM -4.6, M5 PAM -11.5, M5 ag -5.8, M4 ag 7.8, CHRM4 antagonist 9.2 and CHRM5 antagonist 27.9*.
Screening CC(C#N)Sc1ccc(S(=O)(=O)N2CCCC2)cn1 (centres undefined) returned CHRM4 PAM -1.7, M5 PAM -0.1, M5 ag -0.8, M4 ag 0.1, CHRM4 antagonist 9.1 and CHRM5 antagonist 13.3.
Cc1ccc(C(=O)N2CCC3(CC2)NCCc2[nH]cnc23)cc1C was read as CHRM4 PAM 16.6*, M5 PAM -0.2, M5 ag -1.0, M4 ag 3.3, CHRM4 antagonist -1.2 and CHRM5 antagonist -8.1.
Screening O=C(NCC(c1ccco1)N1CCCC1)c1ccc(Cl)c(S(=O)(=O)N2CCc3ccccc32)c1 (centres undefined) returned CHRM4 PAM -11.1, M5 PAM -31.9, M5 ag -6.5, M4 ag 9.0, CHRM4 antagonist 0.8 and CHRM5 antagonist 12.4.
Cc1oc(-c2ccc(Cl)cc2)nc1CS(=O)CC(=O)NCc1ccccc1 (centres undefined) was read as CHRM4 PAM 20.6*, M5 PAM 0.2, M5 ag -3.5, M4 ag 2.0, CHRM4 antagonist -2.2 and CHRM5 antagonist 7.5.
O=C(Nc1cccc(F)c1)Nc1cccc(Cl)c1 was read as CHRM4 PAM -9.1, M5 PAM -16.4, M5 ag 14.1, M4 ag 19.6, CHRM4 antagonist 7.6 and CHRM5 antagonist 27.7*.
c1ccc(CNc2ncnc3c2cnn3Cc2ccccc2)cc1 was read as CHRM4 PAM -6.1, M5 PAM -10.0, M5 ag 27.7*, M4 ag 23.7, CHRM4 antagonist 3.2 and CHRM5 antagonist 8.3.
For CCn1c(=O)c([N+](=O)[O-])c(NCC2CCCO2)c2ccccc21 (centres undefined) the results were CHRM4 PAM 0.6, M5 PAM 3.0, M5 ag 3.5, M4 ag 0.7, CHRM4 antagonist -3.1 and CHRM5 antagonist -0.7.
`Cc1cc(C)n(-c2nnc(C)n2/N=C/c2ccccc2OCc2ccccc2Cl)n1` gave CHRM4 PAM 4.3, M5 PAM -0.1, M5 ag -1.8, M4 ag -1.3, CHRM4 antagonist 2.4 and CHRM5 antagonist 8.1.
For Cc1ccc(C)c(NC(=O)CN(C)C(=O)c2ccc(COc3ccccc3)cc2)c1 the results were CHRM4 PAM -6.8, M5 PAM -0.8, M5 ag -0.2, M4 ag 7.8, CHRM4 antagonist 8.3 and CHRM5 antagonist 4.8.
Screening CC(C)n1nc(C(=O)NNC(=O)c2ccncc2)c2ccccc2c1=O returned CHRM4 PAM 23.1*, M5 PAM 0.6, M5 ag 4.3, M4 ag -1.7, CHRM4 antagonist -8.3 and CHRM5 antagonist -0.4.
For Cc1ccc(C(=O)COC(=O)C2CC(=O)N(c3nc(-c4ccccc4)cs3)C2)cc1 (centres undefined) the results were CHRM4 PAM 7.4, M5 PAM 0.8, M5 ag 0.0, M4 ag 0.3, CHRM4 antagonist -2.4 and CHRM5 antagonist -3.5.
`COc1ccc(NC(=O)COc2ccccc2Cc2ccccc2)cc1S(N)(=O)=O` gave CHRM4 PAM -7.3, M5 PAM -12.9, M5 ag 8.9, M4 ag 14.8, CHRM4 antagonist 21.1 and CHRM5 antagonist 29.9*.
`Cc1cccc(NC(=O)CSc2nccn2Cc2ccco2)c1C` gave CHRM4 PAM 18.5*, M5 PAM 19.9*, M5 ag -2.2, M4 ag 1.4, CHRM4 antagonist 2.4 and CHRM5 antagonist -37.2.
O=C(Nc1ccc2c(c1)OCCO2)c1ccccc1 was read as CHRM4 PAM -14.3, M5 PAM -9.6, M5 ag 1.5, M4 ag 21.5, CHRM4 antagonist 28.8* and CHRM5 antagonist 16.4.
C[C@H](CO)N1C[C@H](C)[C@@H](CN(C)C(=O)Nc2ccccc2)Oc2c(NC(=O)Nc3ccc4c(c3)OCO4)cccc2C1=O was read as CHRM4 PAM 4.4, M5 PAM -13.2, M5 ag 0.5, M4 ag 5.7, CHRM4 antagonist -7.6 and CHRM5 antagonist 9.2.
Screening CC(CN1c2ccccc2Sc2ccccc21)N(C)C (centres undefined) returned CHRM4 PAM -18.6, M5 PAM -18.0, M5 ag -0.4, M4 ag 1.1, CHRM4 antagonist 98.7* and CHRM5 antagonist 98.6*.
Screening C/C(CC1CC(C)(C)OC1=O)=N\NC(N)=S (centres undefined) returned CHRM4 PAM 6.7, M5 PAM 15.0, M5 ag 1.5, M4 ag 0.3, CHRM4 antagonist -1.6 and CHRM5 antagonist -8.3.
Screening CN(C)c1ccc(/C=C(/C#N)C(=O)NCc2ccccc2)o1 returned CHRM4 PAM -6.8, M5 PAM -15.6, M5 ag 25.1*, M4 ag 9.1, CHRM4 antagonist 2.6 and CHRM5 antagonist 14.7.
